Experimental data published in article PMC6682096 (ACS Omega, 2019).
Entries after “also recorded” stand apart in the source; their conditions may differ.

Legend:
[1] = system: insulin-resistant HepG2 cells; test: 2-NBDG glucose uptake assay; type: cell-based, human; details: for relative glucose uptake percentage: insulin-stimulated 2-NBDG uptake
Method in brief: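 Insulin-resistant HepG2 cells (grown in 10% FBS MEM; resistance induced by a previously reported method) treated with test compound at 12.5, 25 and 50 μM and stimulated with 10–6 M insulin. Uptake of the fluorescent glucose analogue 2-NBDG read fluorimetrically on a plate reader. Rosiglitazone (10 μM) served as reference. Triplicate experiments, mean ± standard deviation.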

[2] = system: IRS-1/PI3K/Akt signaling pathway in insulin-resistant HepG2 cells; test: Western blot of IRS-1/PI3K/Akt signaling pathway; type: cell-based, human
hMAO-A = target: T1, hMAO-A (Homo sapiens, UniProt P21397); test: Enzyme kinetics of hMAO-A inhibition; type: biochemical; details: Lineweaver–Burk plot
T1 sequence (P21397 1-527): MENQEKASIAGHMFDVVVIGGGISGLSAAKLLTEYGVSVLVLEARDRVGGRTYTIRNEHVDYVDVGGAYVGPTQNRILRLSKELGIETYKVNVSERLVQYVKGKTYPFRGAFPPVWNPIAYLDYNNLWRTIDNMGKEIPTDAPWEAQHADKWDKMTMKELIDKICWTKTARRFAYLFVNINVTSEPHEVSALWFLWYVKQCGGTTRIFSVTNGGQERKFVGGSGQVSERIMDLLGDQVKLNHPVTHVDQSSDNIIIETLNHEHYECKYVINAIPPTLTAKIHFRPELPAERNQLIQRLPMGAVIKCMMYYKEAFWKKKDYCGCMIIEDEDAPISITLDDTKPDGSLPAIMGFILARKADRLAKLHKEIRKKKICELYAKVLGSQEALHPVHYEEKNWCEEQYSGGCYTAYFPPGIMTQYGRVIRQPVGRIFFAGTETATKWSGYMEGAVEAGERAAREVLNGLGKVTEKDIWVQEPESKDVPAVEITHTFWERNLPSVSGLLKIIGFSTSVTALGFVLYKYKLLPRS
Method in brief: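 hMAO-A activity measured by chemiluminescent MAO-Glo assay, with MAO substrate at three concentrations, with or without test compound. Lineweaver–Burk plots (with Dixon plots) gave Km, Vmax and inhibition mode. Ki, Kic and Kiu came from secondary plots.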

PTP1B [3] = target: T2, PTP1B (Homo sapiens, UniProt P18031); test: Enzyme kinetics of PTP1B inhibition; type: biochemical; details: for Ki: secondary plots
T2 sequence (P18031 1-435): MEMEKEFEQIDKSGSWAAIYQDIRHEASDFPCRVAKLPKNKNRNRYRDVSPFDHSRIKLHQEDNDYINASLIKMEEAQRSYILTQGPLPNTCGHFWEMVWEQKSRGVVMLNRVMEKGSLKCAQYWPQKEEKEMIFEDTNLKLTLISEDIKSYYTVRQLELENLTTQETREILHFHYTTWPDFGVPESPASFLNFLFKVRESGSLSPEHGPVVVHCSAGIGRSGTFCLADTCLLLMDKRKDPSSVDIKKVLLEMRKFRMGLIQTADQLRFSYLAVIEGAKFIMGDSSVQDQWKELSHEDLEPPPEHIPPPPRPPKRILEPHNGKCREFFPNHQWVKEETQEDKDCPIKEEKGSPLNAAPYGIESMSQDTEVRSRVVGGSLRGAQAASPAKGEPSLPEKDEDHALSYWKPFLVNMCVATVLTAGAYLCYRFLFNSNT
Method in brief: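 Human recombinant PTP1B (0.5 unit) in pH 6.0 buffer (50 mM citrate, 0.1 M NaCl, 1 mM EDTA, 1 mM DTT) was preincubated with or without test compound for 10 min at 37 °C. pNPP substrate was then added at three concentrations and incubated for 20 min at 37 °C. NaOH stopped the reaction, and p-nitrophenol was read at 405 nm. Km and Vmax came from Lineweaver–Burk plots, with Dixon plots also used. Ki, Kic and Kiu came from secondary plots.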

[4] = system: PTP1B expression in insulin-resistant HepG2 cells; test: Western blot of PTP1B expression level; type: cell-based, human; details: 24 h treatment
[5] = system: PEPCK and G6Pase expression in insulin-resistant HepG2 cells; test: Western blot of PEPCK and G6Pase expression levels; type: cell-based, human
HepG2 cells = test: Cytotoxicity, cell viability by MTT assay; type: cell-based, human; details: up to 100 μM
Method in brief: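 HepG2 cells were subcultured in MEM with 10% FBS, refreshing the medium every 48 h until confluent. They were then seeded in 96-well plates, and viability after test-compound exposure was assessed by MTT assay.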

[6] = target: T3, human monoamine oxidase A (hMAO-A) (Homo sapiens, UniProt P21397); test: hMAO-A inhibition chemiluminescent assay; type: biochemical
T3 sequence (P21397 1-527): T1 sequence (P21397 1-527)

PTP1B [7] = target: T2, PTP1B; test: PTP1B inhibition assay using pNPP; type: biochemical

Row | SMILES | insulin-stimulated glucose uptake ([1]; 10 μM, 2-NBDG) [%] | expression of total IRS-1 and p-IRS-1 (Tyr 895) [2] | relative abundances of p-PI3K and p-Akt [2] | hMAO-A inhibition type (hMAO-A) | PTP1B inhibition type (PTP1B [3]; Lineweaver–Burk plot) | Ki (PTP1B [3]; PTP1B inhibition Ki value (Kic), binding constant of the inhibitor with the free enzyme) [µM] | Ki (PTP1B [3]; PTP1B inhibition Ki value (Kiu), binding constant of the inhibitor with the enzyme–substrate complex) [µM] | relative glucose uptake percentage ([1]; 12.5 μM) [%] | relative glucose uptake percentage ([1]; 25 μM) [%] | relative glucose uptake percentage ([1]; 50 μM) [%] | PTP1B expression [4] | expressions of PEPCK and G6Pase [5] | cytotoxicity (cell viability) (HepG2 cells) | IC50 [6] [µM] | IC50 (PTP1B [7]) [µM]
1 | CN(CCOc1ccc(CC2SC(=O)NC2=O)cc1)c1ccccn1 (stereo not drawn) [Rosiglitazone, reference compound] | 118.52 |  |  |  |  |  |  |  |  |  |  |  |  |  | 
2 | COc1cc(O)c2c(O)c3c(=O)cc(C)oc3cc2c1 [rubrofusarin] |  | dose-dependently increased the expression of total IRS-1 and p-IRS-1 (Tyr 895) | in a dose-dependent manner increased the relative abundances of p-PI3K and p-Akt | mixed-competitive | mixed-competitive | 6.99 | 18.3 | 68.54 | 81.27 | 98.47 | inhibited PTP1B expression in a dose-dependent manner; also recorded: at 50 μM concentration significantly reduced the expression | downregulate the expressions of PEPCK and G6Pase | showed toxicity at 100 μM; also recorded: nontoxic up to a 50 μM concentration | 5.9 ± 0.99 | 17 ± 0.49
